# Compound activity: PubChem BioAssay, several laboratories
# TNAP inh no acc – inhibitors of human TNAP without phosphate acceptor; purified TNAP, CDP-star luminescence, 30 min; P05186; 200,000 compounds, 0.26% hits; inhibition, % at 20 µM;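 active means tissue-nonspecific alkaline phosphatase inhibition above about 50% at 20 µM in the single-dose screen, limit read from the data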;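 further: 0% = DMSO negative control and 100% = EDTA positive control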
# Redox H2O2 prof – compounds producing H2O2 with reducing agent – biochemical, NIH compound library profiling, artefact control for MLSCN library redox annotation, primary screen; DTT-dependent redox cycling H2O2, phenol red/HRP absorbance; 100% = 100 µM peroxide control, 0% = buffer; activation, % at 10 µM; 200,000 compounds, 0.03% hits;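 active means activation of at least 50% relative to the plate's high and low controls in the primary single-dose screen; inactive means activation below 50%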;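 further: compound incubated with DTT at 0.8 mM final as the reducing agent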
# PERK inhibitor – inhibitors of human PERK kinase; Q9NZJ5; CHO PERK-DD fusion, SEAP luminescence translation reporter; inhibition, % at 5.6 µM; 220,000 compounds, 0.17% hits;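 active means inhibition above the mean inhibition of all tested compounds plus 3 SD, set separately per screening campaign, cut at about 2.9% in these data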;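 further: PERK kinase domain activated by AP20187 dimerizer at 100 nM; 0% = DMSO with dimerizer and 100% = rapamycin at 8.4 µM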
# p97 ATPase inh – inhibitors of human p97 ATPase. P55072. recombinant p97 ATPase, Kinase-Glo ATP luminescence, 3 h. inhibition, % at 8 µM. 220,000 compounds, 0.42% hits; in the data active means inhibition above about 15%;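 further: 0% = DMSO vehicle and 100% = wells lacking enzyme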
# Target sequence (P55072 whole entry, looked up): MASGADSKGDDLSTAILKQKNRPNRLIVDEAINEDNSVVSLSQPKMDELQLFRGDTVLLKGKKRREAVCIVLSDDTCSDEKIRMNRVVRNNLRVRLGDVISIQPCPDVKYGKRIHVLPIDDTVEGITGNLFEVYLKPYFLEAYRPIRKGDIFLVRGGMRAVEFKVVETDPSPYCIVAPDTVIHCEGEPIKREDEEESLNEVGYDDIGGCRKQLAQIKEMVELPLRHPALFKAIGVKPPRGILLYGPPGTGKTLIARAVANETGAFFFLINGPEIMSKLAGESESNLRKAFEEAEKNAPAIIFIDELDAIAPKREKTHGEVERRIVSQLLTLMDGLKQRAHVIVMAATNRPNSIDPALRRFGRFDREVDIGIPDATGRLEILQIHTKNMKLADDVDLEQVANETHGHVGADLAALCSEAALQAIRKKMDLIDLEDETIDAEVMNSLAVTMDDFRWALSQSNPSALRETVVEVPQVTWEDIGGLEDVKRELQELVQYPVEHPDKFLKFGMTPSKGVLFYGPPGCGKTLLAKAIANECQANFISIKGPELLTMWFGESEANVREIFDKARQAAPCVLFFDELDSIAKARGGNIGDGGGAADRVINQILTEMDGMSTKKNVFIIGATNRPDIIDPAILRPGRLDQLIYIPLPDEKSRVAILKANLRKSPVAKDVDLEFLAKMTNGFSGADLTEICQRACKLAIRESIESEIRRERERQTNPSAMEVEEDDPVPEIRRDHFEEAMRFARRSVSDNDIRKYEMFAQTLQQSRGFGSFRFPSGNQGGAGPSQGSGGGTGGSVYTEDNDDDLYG
# TNAP act hi DEA – activators of human TNAP at high phosphate acceptor concentration; P05186; purified TNAP, CDP-star luminescence, 1 M DEA, 30 min; stronger effect = higher value; 0 = EDTA background, 1 = DMSO-only activity; activation factor at 20 µM; 200,000 tested, under 10 active;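 active means activation factor at least 2 at 20 µM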
#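 Test system – human TNAP · Doses – 20 µM single point · Incubation – 30 min, room temperature · Signal – luminescent substrate turnover signal · Read-out basis – activation factor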
# TNAP inh hi DEA – TNAP (human) inhibition, high acceptor. inhibition, % at 20 µM. purified TNAP, CDP-star luminescence, 1 M DEA. 200,000 compounds, 0.03% hits. P05186. AID 1135;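 active means over 50% inhibition of tissue-nonspecific alkaline phosphatase at 20 µM in the single-dose screen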;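 further: plate controls were DMSO wells for no effect and EDTA-quenched wells as full inhibition for full effect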
# p97 confirm – confirmation of human p97 ATPase inhibitors. recombinant p97 ATPase, Kinase-Glo ATP luminescence. AID 1517. 760 compounds, 44% hits. inhibition, % at 8 µM. shares compounds with p97 ATPase inh;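 active means percent inhibition of p97 ATPase above a set limit, the primary screen's mean plus 3 SD, cut at about 15% in these data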;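 further: 0% = DMSO wells and 100% = wells lacking p97 protein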
# * marks the source's active call; other numbers are inactive results; . = not tested or not shown. Hits are enriched below; roughly 0.86% of the tested compounds scored in any of these assays.
SMILES,TNAP inh no acc,Redox H2O2 prof,PERK inhibitor,p97 ATPase inh,TNAP act hi DEA,TNAP inh hi DEA,p97 confirm
CCCC(=O)C1=C(O)C(C(=O)OC)C(C)(C)CC1=Nc1ccc(N)cc1 (stereo not given),-9,-5,0,-6,1.1,-9,.
CCOC(=O)c1sc(NC(=O)CSc2nc(C)cc(-c3ccccc3)n2)c(C#N)c1C,-10,-4,2,6,1,-1,.
CCCCCn1c(NC(=O)c2ccco2)c(S(=O)(=O)c2ccc(C)cc2)c2nc3ccccc3nc21,-7,1,-1,26*,1,-3,10
CCOc1cc(S(=O)(=O)N(Cc2ccccc2)Cc2ccccc2)c(OCC)cc1-n1cnnn1,-9,4,-1,-6,1,-4,.
COc1ccc(-c2cc(N)n(S(=O)(=O)c3c(F)c(F)c(F)c(F)c3F)n2)cc1OC,-11,0,-1,22*,1,-5,26*
CC(=O)OCc1cc(-c2nc3ccccc3[nH]c2=O)nn1-c1ccc(Cl)cc1,.,.,1,1,.,.,.
Cc1cc(C(=O)N/N=C/c2cc(Br)ccc2OC(=O)c2ccccc2Cl)n[nH]1,-13,0,0,18*,1,0,35*
CC(=O)c1c(C)[nH]c(C(=O)Nc2cccc(S(=O)(=O)N(C)c3ccccc3)c2)c1C,-9,0,0,6,1,-3,.
O=C(N/N=C/c1c[nH]c2ccccc12)c1cc(-c2cccc3ccccc23)n[nH]1,-9,0,0,7,1,1,.
CC(=O)c1cccc(N(C(=O)Cn2nnc3ccccc32)C(C(=O)NC2CCCCC2)c2cn(C)nc2C)c1 (stereo not given),-5,0,-1,-5,1,0,.
O=Cc1ccc(OCc2cccc(C(F)(F)F)c2)cc1O,-8,-2,2,15*,1,2,19*
c1ccc(NC2=Nc3cccc4cccc2c34)cc1,-13,0,0,7,1,1,.
Cc1c(NS(=O)(=O)c2ccc(Cl)c(C(=O)OCC(=O)NCc3ccco3)c2)c(=O)n(-c2ccccc2)n1C,-11,0,0,-5,1,-2,.
c1ccc(CCNc2ccccc2)cc1,-7,.,.,.,1,-2,.
C#CCOCCOCCOCCNc1nc(N2CCN(C(=O)[C@H](CCCCN)n3cc([C@@H](N)CC(C)C)nn3)CC2)nc(N2CCN(C(=O)[C@H](Cc3cc4ccccc4[nH]3)n3cc([C@@H](N)Cc4ccc(O)cc4)nn3)CC2)n1,-20,0,1,21*,1,-4,16*
O=C1NNC(c2ccccc2)=N/C1=C\c1ccccc1Cl,.,.,1,17*,.,.,18*
O=C(O)c1cc(-c2c[nH]c3ccccc23)nc2ccc3ccccc3c12,-9,0,0,20*,1,-3,20*
O=C(O)c1ccc2nc(-c3ccco3)c(-c3ccco3)nc2c1,-1,0,2,26*,0.9,13,1
COC(=O)c1ccccc1NC(=S)NC(=O)c1ccc(C)cc1,-4,2,0,6,1,4,.
Cc1nc(-c2c(C(F)(F)F)noc2-c2ccc(O)cc2O)cs1,-4,2,1,-1,1,-1,.
COc1ccc(/C=N/NC(=O)c2ccc(C)cc2)cc1CN1CCN(c2ccc(F)cc2)CC1,-13,-4,0,3,1.1,-9,.
Nc1c(N)c2ccccc2oc1=O,-5,0,1,-1,0.9,9,.
Nc1ccc(N2CCOCC2)c2nonc12,3,-1,1,47*,1,0,2
Cc1ccc(C(C(=O)NCc2ccco2)N(C(=O)Cn2nnc3ccccc32)c2ccccc2)o1 (stereo not given),-18,0,-2,16*,1.1,-8,8
Cc1cc(NC(=O)CCC(=O)N(c2ccc(F)cc2)C(C(=O)NC2CCCC2)c2ccncc2)no1 (stereo not given),-1,3,-1,4,1,3,.
SMILES,TNAP inh no acc,Redox H2O2 prof,PERK inhibitor,p97 ATPase inh,TNAP act hi DEA,TNAP inh hi DEA,p97 confirm
COC(=O)c1ccccc1NC(=O)C1CCN(C(=O)c2cc(OC)c(OC)c(OC)c2)CC1,-17,1,-1,-7,1.1,-9,.
CC1=NN(c2ccccc2)C(=O)/C1=C\c1ccc(Oc2ccc([N+](=O)[O-])cc2[N+](=O)[O-])cc1,-11,1,0,23*,1,0,9
O=C(/C(C=Nc1cc2c(oc1=O)CCCC2=O)=C(\O)c1ccccc1)c1ccccc1,22,0,0,4,1,2,.
Cc1ccc(C)c(S(=O)(=O)C(C#N)c2nc3ccccc3nc2N2CCCC2)c1 (stereo not given),-9,0,0,19*,1,4,8
COC(=O)c1ccccc1NC(=S)NC(=O)C1CCCCC1,-7,0,0,18*,1,4,19*
Cc1cc(-c2n[nH]c(=S)n2/N=C/C=C/c2ccco2)n[nH]1,.,.,1,24*,.,.,9
COc1ccc(Nc2nc3ccccc3nc2NS(=O)(=O)c2cccs2)c(OC)c1,.,.,2,24*,.,.,29*
N#C/C(=C(/O)c1cc2ccccc2o1)c1nc2ccccc2s1,.,.,2,26*,.,.,24*
CCN(CC)CCn1c(=S)[nH]c2cc(C(=O)N3CC=C(c4ccccc4)CC3)ccc2c1=O,-4,0,0,4,1,-2,.
O=S1(=O)C=C(SCc2ccc(F)cc2)Nc2ccccc21,-12,-1,0,5,1,-4,.
Cc1ccc(NC(=O)CN2C(=O)N/C(=C/c3cccn3-c3ccc(C(=O)O)cc3)C2=O)cc1,-6,0,0,17*,1,-3,32*
Oc1ccc(NC(=S)N=Nc2c(O)[nH]c3ccc(Br)cc23)cc1,-25,0,0,21*,0.7,28,21*
CCOC(=O)C1CCCN(Cc2cn[nH]c2-c2ccc(F)cc2F)C1 (stereo not given),42,-1,0,1,1.1,-5,.
CC(C)N(CC(N)=O)C(=O)Cc1coc2cc3c(cc12)CCC3,0,0,1,26*,1,2,9
CC1CC(C)(C)NC(=S)N1CCC(=O)N1CCN(c2ccccc2)CC1 (stereo not given),-2,-1,0,15*,1,-5,3
